# Source: PubChem BioAssay AID651783 (The Scripps Research Institute Molecular Screening Center, 2012)
# In all, about 2,400 compounds went through this assay and about 2,000 (83%) were called active. So high a share suggests a set chosen from earlier hits. These entries were drawn from the full list. Unmarked numbers belong to inactive results.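 Rule for the calls: active = activation above a cutoff set at the run's mean compound activation plus 3 SD (cut at about 39% in these data); inactive = the rest.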
# Molecular target: Trace amine-associated receptor 1 (Homo sapiens) (UniProt Q96RJ0)
# Sequence (Q96RJ0 whole entry, looked up): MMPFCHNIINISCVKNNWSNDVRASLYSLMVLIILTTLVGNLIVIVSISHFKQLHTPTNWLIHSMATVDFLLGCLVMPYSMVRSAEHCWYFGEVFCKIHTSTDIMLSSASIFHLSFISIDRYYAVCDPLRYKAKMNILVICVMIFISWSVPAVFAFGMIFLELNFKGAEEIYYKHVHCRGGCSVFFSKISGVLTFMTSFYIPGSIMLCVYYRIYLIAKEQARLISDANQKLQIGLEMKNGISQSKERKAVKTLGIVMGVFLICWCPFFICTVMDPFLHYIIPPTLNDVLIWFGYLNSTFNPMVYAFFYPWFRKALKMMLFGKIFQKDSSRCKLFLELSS
# Assay: activators of TAAR1 calcium signal, triplicate retest – Fluo-8 calcium fluorescence, CHO RD-HGA16 cells, confirmation (AID 651783);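 note: promiscuous G-alpha-16 overexpression reroutes TAAR1 signalling from cAMP to calcium; peak fluorescence divided by basal pre-compound fluorescence per well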
# Settings: CHO RD-HGA16 TAAR1, Fluo-8 calcium fluorescence; at 3 µM; hits give high values; scaled: DMSO 0%, maximal phenethylamine 100%
# In short: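 Controls: DMSO (low) and PEA EC100 (high); system: RD-HGA16 CHO cells co-expressing hTAAR1 and promiscuous Gα16; times: Fluo-8 dye loading 75 min 37 °C, then 30 min room temperature; detection: kinetic Fluo-8 calcium fluorescence over 140 s after basal; evaluation: % activation from max-to-basal fluorescence ratio, DMSO-to-PEA scaled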
row,Structure (SMILES),activation
1,CCCCCc1c(-c2ccc(OC)c(OC)c2)ncn1CCc1ccccc1OC,98.3% (active)
2,COC(=O)c1[nH]c2cccc(C)c2c1NC(=O)CN1CCCc2ccccc21,68.9% (active)
3,COc1ccc2cc(-c3[nH]ncc3CNCCn3nc(C)cc3C)ccc2c1,57.6% (active)
4,NC(=O)C1=C[C@H](c2csc3ccccc23)C[C@H](OCc2ccc(CO)cc2)O1,58.4% (active)
5,CCCCCc1c(Cc2ccccc2)ncn1CCc1ccccc1OC,84.3% (active)
6,NC(Cc1ccccc1)c1csc(Nc2cc(Oc3ccccc3)ncn2)n1 (configuration not stated),87% (active)
7,CC(NC(=O)c1cc(-c2ccccc2)on1)c1ccccc1 (configuration not stated),66.5% (active)
8,c1ccc(Nc2nc(N3CCOCC3)c3ccccc3n2)cc1,93.8% (active)
9,CCCOc1ccc(-c2c(C(=O)N/N=C/c3ccco3)nnn2-c2nonc2N)cc1,73.1% (active)
10,COc1ccc(C(N)c2csc(NC(=O)Nc3cccc(C(F)(F)F)c3)n2)cc1 (configuration not stated),45.9% (active)
11,O=[N+]([O-])c1cc(S(=O)(=O)NCCc2ccccn2)ccc1Cl,76.4% (active)
12,COc1ccc(C(=O)NC(=S)NNC(=O)c2c(-c3ccccc3)noc2C)cc1,93% (active)
13,O=Cc1c(NCCc2cccc(F)c2)c2ccccc2[nH]c1=O,78.3% (active)
14,CCc1ccc(-c2nn(-c3ccccc3)cc2CSC(=N)N)cc1,58.1% (active)
15,CCC(C(=O)Nc1ccc(C(C)C)cc1)c1ccccc1 (configuration not stated),114% (active)
16,O=C(COC(=O)Cc1ccccc1F)NCCc1ccccc1,73% (active)
17,Cc1onc(-c2ccccc2)c1C(=O)NNC(=S)NC(=O)c1ccc(F)cc1,127% (active)
18,COc1ccc(C(=O)CN2C(=O)NC(C)(c3ccc(C)cc3)C2=O)cc1OC (configuration not stated),46.6% (active)
19,O=C(NNC(=S)NC(=O)c1cn(-c2ccccc2)nc1-c1ccccc1)c1ccncc1,103% (active)
20,COc1ccc(OC)c(C(c2nnnn2C(C)(C)C)N2CCc3ccccc3C2)c1 (configuration not stated),66.7% (active)
21,Nc1c(NCCc2ccccc2)c2ccccc2oc1=O,70.5% (active)
22,Nc1cc(OC(=O)c2ccccc2Br)nn1S(=O)(=O)c1ccccc1,59.1% (active)
23,CCCCCc1c(-c2cccc(Br)c2)ncn1CCc1ccccc1OC,37.5% (active)
24,C#CCOc1ccc(/C=C2/C(=O)NN(c3ccccc3)C2=O)cc1OC,88% (active)
25,O=C(O)C1C2C=CC(O2)C1C(=O)NCCc1cccc(Cl)c1 (configuration not stated),101% (active)
26,Nc1nonc1-n1nnc(C(=O)N/N=C/c2ccc(Cl)cc2)c1-c1ccc2c(c1)OCO2,142% (active)

row,Structure (SMILES),activation
1,CCC(c1nnnn1Cc1ccco1)N(CCc1ccccc1)Cc1cc2ccc(OC)cc2[nH]c1=O (configuration not stated),30.9%
2,c1ccc(-c2csc(N3CCc4ccccc4C3)n2)cc1,81.8% (active)
3,Cc1ccc(NC(=O)CCN2CCc3ccccc3C2)cc1,88.5% (active)
4,O=C(/C=C/[C@H]1O[C@@H](n2cnc3c(NC(=O)c4ccccc4)ncnc32)[C@H](O)[C@@H]1O)NCc1ccccc1,0.79%
5,CCCCc1c(-c2ccc(Br)cc2)ncn1CCc1ccccc1OC,68.2% (active)
6,COCCCn1c(Cc2csc(Nc3cccc(Cl)c3)n2)nnc1SCC(=O)OC1CCCCC1,-1.89%
7,COc1ccc(C(=O)NC(=S)NNC(=O)CCc2ccccc2)cc1,115% (active)
8,O=C(Nc1ccc(Cl)cc1)N1CCc2[nH]c3ccccc3c2C1,21.7%
9,CC(Oc1ccc2ccccc2c1)C(=O)NNC(=S)NC(=O)c1ccco1 (configuration not stated),76% (active)
10,CCOC(=O)Cc1csc(NC(=O)Nc2ccccc2)n1,60.1% (active)
11,CC(=O)Nc1ccccc1Sc1ccc2c3c(cccc13)C(=O)N(c1ccc(C)cc1)C2=O,-2.82%
12,S=C(NCCc1ccccc1)N1CCn2cccc2C1c1ccncc1 (configuration not stated),95% (active)
13,O=C(Nc1ccc(F)cc1)Nc1nnc([C@H]2C[C@H](O)[C@@H](CO)O2)s1,52.9% (active)
14,O=C1CCCC(O)=C1C=NCCc1ccccc1,74.5% (active)
15,O=C(CSc1nc(-c2ccco2)cc(C(F)(F)F)n1)NCc1cccs1,-0.49%
16,O=c1cnnc(Nc2ccccc2)[nH]1,80.2% (active)
17,O=C(NCCc1ccccc1)C(=O)NCC1OCCN1S(=O)(=O)c1cccs1 (configuration not stated),70.4% (active)
18,Nc1cccc2c1C(=O)N(Cc1nnc(-c3ccccc3Br)o1)C2=O,100% (active)
19,CCN(CC)c1ccc2oc(=O)c(C)nc2c1,34.1%
20,C[C@H](NC(=O)c1ccccc1)C(=O)OCC(=O)c1c[nH]c2ccccc12,79.6% (active)
21,CN(C)CCCN(C(=O)c1ccc(S(=O)(=O)N2CCCc3ccccc32)cc1)c1nc2ccc(F)cc2s1,62.2% (active)
22,CCCCOc1ccc(CSC(=N)N)cc1[N+](=O)[O-],48% (active)
23,Cc1c(CNCCc2ccccc2)c(C(=O)O)c(C)n1-c1ccccc1,88.8% (active)
24,COc1ccc(NC(=O)C(=O)NCC(c2ccco2)N2CCc3ccccc3C2)cc1 (configuration not stated),40.5% (active)
25,CN(C)CCCN(C(=O)c1ccc(S(=O)(=O)N2CCCCCC2)cc1)c1nc2ccc(Br)cc2s1,44% (active)
26,COc1cccc(-c2cnc(OC(C)(C)C)nc2OC(C)(C)C)c1,38.6% (active)
